Source: paper PMC4633329 (Chemistry and physics of lipids, 2015)
Converted amounts (≈) assume the structure as drawn. “And” between values parts separate entries of the source, which are not always exact repeats. Equal values may be shown once. Read-outs that look alike come from different tables or passages of the source.

Key:
[1] = cited from earlier work
[2] = OA solubility from NMR visible EFG; type: physicochemical
Mb [3] = target: Mb (Equus caballus, UniProt P68082); assay: Optical spectra; set-up: species or system horse
[4] = pK of OA by NMR pH titration; type: physicochemical; details: 0.8 mM OA, 35 °C, 1H NMR, referenced to peak position at pH 12.14
FABP = details: read-out: Dissociation Constant KFABP; flux model input; ref [15]; [45]; cited from earlier work
MbCN [5] = target: MbCN (Equus caballus, UniProt P68082); assay: 1H NMR titration of MbCN with OA; type: binding, horse
Outline: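 Horse metMb converted to MbCN with 5-fold excess KCN in 30mM Tris, 1mM EDTA, pH 7.4. OA stock (10 or 100mM, pH 8.5, 65°C) added to 0.2-0.8 mM MbCN at 35°C (OA:Mb up to 60:1). 1H NMR at 600 MHz, 35°C, Watergate, 10% D2O, TSP reference. Heme methyl intensity loss fitted to a specific plus non-specific 2-site model by Marquardt-Levenberg regression.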

[6] = in the cell, cited from earlier work
deoxy Mb = details: ref [47]; [48]; cited from earlier work
MbCN [7] = details: read-out: MbCN-PA Kd; ref [47]; [48]; cited from earlier work
MbCO = details: read-out: MbCO-PA Kd; ref [47]; [48]; cited from earlier work
Mb [8] = details: 25:1 ratio of SDS to Mb; ref [50]; cited from earlier work

Chain of Mb (Equus caballus, UniProt P68082) (P68082 whole entry): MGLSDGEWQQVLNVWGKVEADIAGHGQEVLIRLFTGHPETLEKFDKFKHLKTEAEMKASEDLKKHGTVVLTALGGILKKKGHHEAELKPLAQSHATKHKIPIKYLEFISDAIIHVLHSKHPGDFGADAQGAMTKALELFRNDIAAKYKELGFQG
Chain of MbCN (Equus caballus, UniProt P68082) (P68082 whole entry): as above

CCCCCCCC/C=C\CCCCCCCC(=O)O [OA, oleic acid]
Solubility ([1]; 66 mM phosphate buffer, pH 7.4 at 37°C, ref [53], listed as Oleate): 1.00×10^−6 M and 2.83×10^−5 g/100g | Solubility ([1]; 0.2 M HEPES, pH 7.4 at 37°C, ref [46], listed as Oleate): 6.00×10^−6 M and 1.70×10^−4 g/100g | Solubility ([1]; 95% of ethanol at 20°C, ref [22]): ∞ | Solubility ([1]; Acetone at 20°C, ref [22]): ∞ | Solubility ([1]; Benzene at 20°C, ref [22]): ∞ | Solubility ([2]; 0.8mM MbCN in Tris, pH 7.4 35°C, 0.0904g/100g total OA added): 7.03×10^−2 g/100g | Solubility ([2]; 10.8mM MbCN in phosphate, pH 7.4 35°C, 0.0904g/100g total OA added): 6.59×10^−2 g/100g | Solubility ([2]; 30 mM Tris buffer, 35 °C, pH 7.4, aqueous buffer, kinetic from dmso stock): 1430 µM (≈ 404 µg/mL) | Solubility ([2]; 30 mM Tris buffer, 35 °C, pH 12, aqueous buffer, kinetic from dmso stock): 2990 µM (≈ 845 µg/mL) | Solubility ([2]; 30 mM Tris buffer, pH 7.4 35°C, 0.0904g/100g total OA added): 4.04×10^−2 g/100g | Solubility ([2]; 30 mM Tris buffer, pH 12 35°C, 0.0904g/100g total OA added): 8.45×10^−2 g/100g | Solubility ([2]; 100 mM phosphate buffer, 35 °C, pH 7.4, aqueous buffer, kinetic from dmso stock): 1260 µM (≈ 356 µg/mL) | Solubility ([2]; 100 mM phosphate buffer, pH 7.4 35°C, 0.0904g/100g total OA added): 3.56×10^−2 g/100g | hemichrome formation in optical spectra (Mb [3]; OA:Mb of 5:1 to 50:1): do not detect any signs of hemichrome formation | reduction in Soret band intensity (Mb [3]; OA:Mb of 50:1): 5% | Soret band position (Mb [3]; OA:Mb of 50:1, shifts from 422): 420 nm | perturbation of Mb Soret band at 422 nm (Mb [3]; OA:Mb ratio up to 5:1): no significant perturbation | reduction in Soret band intensity (Mb [3]; OA:Mb ratios 20:1 to 50:1): < 5% | Soret band position (Mb [3]; OA:Mb ratios 20:1 to 50:1, 422 nm without OA): 420 nm | metMb signal in optical spectra (Mb [3]; OA:Mb up to 50:1): no detectable metMb signal | pK from peak B [4]: 8.22 | pK from peak D [4]: 8.07 | Kd (FABP): 0.014 µM | Kd (MbCN [5]; Dissociation Constant KMb2 (non-specific binding), 2-site model, high OA:Mb): 37000 µM | Kd (MbCN [5]; apparent Kd (Kd1, KMb1), specific OA binding to MbCN, heme 8-CH3 signal loss, OA:Mb < 2:1, pH 7.4, 35 °C): 45 µM | Diffusion Constant, Fatty acid (DOA) ([6]; highest reported value, ref [52]): 4.6 × 10^−6 cm^2s^−1

CCCCCCCCCCCCCCCC(=O)O [PA, palmitate]
PA interaction with deoxy Mb (deoxy Mb): does not interact specifically or non-specifically | Kd (MbCN [7]): 43 µM | Kd (MbCO): 39 to 48 µM

CCCCCCCCCCCCOS(=O)(=O)[O-].[Na+] [SDS, sodium dodecyl sulfate]
loss of Soret band signal intensity (Mb [8]): 25%

B1: Mb: myoglobin; solutions prepared from lyophilized horse heart protein (protein, UniProt P68082 2-154, looked up)
Myoglobin: GLSDGEWQQVLNVWGKVEADIAGHGQEVLIRLFTGHPETLEKFDKFKHLKTEAEMKASEDLKKHGTVVLTALGGILKKKGHHEAELKPLAQSHATKHKIPIKYLEFISDAIIHVLHSKHPGDFGADAQGAMTKALELFRNDIAAKYKELGFQG
Diffusion Constant, Myoglobin (DMb) ([6]; ref [34]): 7.85 × 10^−7 cm^2s^−1
